# Measurements gathered from unrelated publications.
# Compare with care: the assays were run in different laboratories.
SMILES,target or system,assay,system,conditions,endpoint,result
CCCn1cnc2ccc(-c3ccc(NC(=O)CC(C)CC)nc3)cc2c1=O (stereo not shown),NCI-H1975,"cell growth or viability, CCK-8",,72 h,IC50,1.35 µM
COc1cccc(NC(=O)Nc2nc3cc(-c4ccc5ncn(CCC6CCCCC6)c(=O)c5c4)ccc3s2)c1,NCI-H1975,"cell growth or viability, MTT",,72 h,IC50,> 20 µM
NCC(=O)Nc1ccccc1/N=c1\cc(-c2ccc3c(c2)OCO3)oc2c(N)cccc12,NCI-H1975,"cell growth or viability, CCK-8",,1 µM,inhibition,4.64%
CCCCn1cnc2ccc(-c3ccc4sc(NC(=O)Nc5ccc(F)cc5)nc4c3)cc2c1=O,NCI-H1975,"cell growth or viability, MTT",,72 h,IC50,0.69 µM
NCCC(=O)Nc1ccc(/N=c2\cc(-c3ccc4c(c3)OCO4)oc3ccccc23)cc1,NCI-H1975,"cell growth or viability, CCK-8",,1 µM,inhibition,0.71%
O=C(Nc1ccc(-c2ccc3ncn(Cc4ccccc4)c(=O)c3c2)cn1)C1CCCC1,NCI-H1975,"cell growth or viability, CCK-8",,72 h,IC50,> 10 µM
COCCC(=O)Nc1ccccc1/N=c1\cc(-c2ccc3c(c2)OCO3)oc2ccccc12,NCI-H1975,"cell growth or viability, CCK-8",,1 µM,inhibition,3.84%
Cc1ccc(C(=O)Nc2ccc(-c3ccc4ncn(Cc5ccccc5)c(=O)c4c3)cn2)cc1,NCI-H1975,"cell growth or viability, CCK-8",,72 h,IC50,> 10 µM
O=C(Nc1nc2cc(-c3ccc4ncn(Cc5ccccc5)c(=O)c4c3)ccc2s1)c1ccccc1,NCI-H1975,"cell growth or viability, MTT",,72 h,IC50,> 20 µM
CCCC(=O)Nc1ccc(-c2ccc3ncn(Cc4ccccc4)c(=O)c3c2)cn1,NCI-H1975,"cell growth or viability, CCK-8",,72 h,IC50,> 10 µM
CCOc1ccc(Nc2c3c(nc4ccccc24)CCC3)cc1,Leishmania amazonensis,"parasite growth, MTT",,promastigote,IC50,1.43 µM
CCCCn1cnc2ccc(-c3ccc(NC(=O)Nc4ccc(OC)cc4)nc3)cc2c1=O,NCI-H1975,"cell growth or viability, CCK-8",,72 h,IC50,> 10 µM
Nc1nc2c(ncn2COCCO)c(=O)[nH]1,Human alphaherpesvirus 2,"viral replication, inhibitor, qPCR",Vero,,IC50,0.22 µM
COc1ccc2/c(=N/c3ccccc3NC(=O)[C@@H](N)C(C)(C)C)cc(-c3ccc4c(c3)OCO4)oc2c1,NCI-H1975,"cell growth or viability, CCK-8",,1 µM,inhibition,9.4%
COc1cccc(NC(=O)Nc2nc3cc(-c4ccc5ncn(CCN6CCOCC6)c(=O)c5c4)ccc3s2)c1,NCI-H1975,"cell growth or viability, MTT",,72 h,IC50,> 20 µM
c1ccc(Oc2ccc(Nc3c4c(nc5ccccc35)CCC4)cc2)cc1,Leishmania amazonensis,"parasite growth, MTT",,promastigote,IC50,1.09 µM
